Source: PubChem BioAssay AID504365 (Broad Institute, 2011)
Active and inactive are the calls of the source.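 The calls were made as follows: active = fitted curve reaches 10% of the positive control caspase activation at or below the top valid tested dose; inactive = signal shifts the opposite way, plus the rest.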

Legend:
[1] = apoptosis induction in A1-reliant human Mel501 line – Mel501 cells, luminescence, dry powder, set 2, orthogonal assay for A1 inhibitor project, dose response (AID 504365); settings: Mel501 cells, caspase-3/7 Glo luminescence, 6 h
How it was run: (§1)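 Material: Mel501 cells. Amount: 2500 Mel501 cells per well. Medium: RPMI-1640, 10% FBS, TSA. Compound dosing: pin-transferred compound. Incubation: 6 h compound (37 °C, 5% CO2), then 1 h Caspase-Glo. Measured by: Caspase-Glo 3/7 luminescence. Read-out: caspase-3/7 activation, shown by rising luminescence signal.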

[2] = tested on: Mel501 cells, caspase-3/7 Glo luminescence, 6 h; assay: as above
How it was run: as §1

| Structure (SMILES) | caspase activation ([1]; at 35 µM (top of the series)) | other results |
| --- | --- | --- |
| CC1(C)CCC(c2ccc(Cl)cc2)=C(CN2CCN(c3ccc(C(=O)NS(=O)(=O)c4ccc(N[C@H](CCN5CCOCC5)CSc5ccccc5)c(S(=O)(=O)C(F)(F)F)c4)cc3)CC2)C1 |  | caspase activation ([1]; at 16 µM (top of the series)): 0.95% (inactive) |
| COc1c([N+](=O)[O-])c(=O)n(C)c2ccccc12 | -0.501% (inactive) |  |
| Cc1ccc(Sc2c(Sc3ccc(C)cc3)c3ccccc3n(C)c2=O)cc1 | -1.69% (inactive) |  |
| O=c1[nH]c2ccccc2c(Cl)c1[N+](=O)[O-] |  | AC10 [2]: > 35 µM (inactive) |
| CCn1c(=O)c([N+](=O)[O-])c(Cl)c2ccccc21 | 2.55% (inactive) |  |
| Cc1ccc(Sc2c([N+](=O)[O-])c(=O)n(Cc3ccccc3)c3ccccc23)cc1 | -2.41% (inactive) |  |
| COc1nc2ccccc2c(Sc2ccc(C)cc2)c1[N+](=O)[O-] | -2.73% (inactive) |  |
| Cn1c(=O)c([N+](=O)[O-])c(Cl)c2ccccc21 |  | AC10 [2]: > 35 µM (inactive) |
| Cc1ccc(S(=O)(=O)c2c([N+](=O)[O-])c(=O)n(C)c3ccccc23)cc1 | -0.501% (inactive) |  |
| COc1ccc(CCNc2nc(N3CCCC3)nc(N3CCCC3)n2)cc1OC | 0.012% (inactive) |  |
| Cn1c(=O)c([N+](=O)[O-])c(Sc2ccccn2)c2ccccc21 | -1.77% (inactive) |  |
| Cn1c(=O)c([N+](=O)[O-])c(S(C)(=O)=O)c2ccccc21 | -1.8% (inactive) |  |
| COCCn1c(=O)c([N+](=O)[O-])c(Sc2ccc(C)cc2)c2ccccc21 | -1.69% (inactive) |  |
| COCCn1c(=O)c(Sc2ccc(C)cc2)c(Sc2ccc(C)cc2)c2ccccc21 | -1.29% (inactive) |  |
| Cn1c(=O)c(Sc2ccccn2)c(Sc2ccccn2)c2ccccc21 | -2.24% (inactive) |  |
| C/C(=N\Nc1nc(N2CCCCC2)nc(N2CCCCC2)n1)c1ccc(F)cc1 | -1.18% (inactive) |  |
| CCn1c(=O)c(Sc2ccc(C)cc2)c(Sc2ccc(C)cc2)c2ccccc21 | -1.83% (inactive) |  |
| O=c1[nH]c2ccccc2c(O)c1[N+](=O)[O-] | -2.05% (inactive) |  |
| COCCn1c(=O)c([N+](=O)[O-])c(Cl)c2ccccc21 | 6.5% (inactive) |  |
| O=c1c([N+](=O)[O-])c(Cl)c2ccccc2n1Cc1ccccc1 |  | AC10 [2]: 30.2 µM |
| COc1nc2ccccc2c(Cl)c1[N+](=O)[O-] | -1.96% (inactive) |  |
| COc1ccc(N2CCN(c3nc(NCCc4ccc(OC)c(OC)c4)nc(N4CCOCC4)n3)CC2)cc1 | -1.94% (inactive) |  |
| Cc1ccc(Sc2c(Sc3ccc(C)cc3)c3ccccc3n(Cc3ccccc3)c2=O)cc1 | -1.23% (inactive) |  |
| Cc1ccc(Sc2c([N+](=O)[O-])c(=O)n(C)c3ccccc23)cc1 | -1.78% (inactive) |  |
| O=C(COc1ccc(Cl)cc1Cl)NNc1nc(N2CCOCC2)nc(N2CCOCC2)n1 | -1.89% (inactive) |  |
| COc1ccc(CCNc2nc(N3CCOCC3)nc(N3CCOCC3)n2)cc1OC | 0.627% (inactive) |  |
| CCn1c(=O)c([N+](=O)[O-])c(Sc2ccc(C)cc2)c2ccccc21 | -0.736% (inactive) |  |
